Results as given in ChEMBL document CHEMBL3808334, “Synthesis and in vitro evaluation of novel triazine analogues as anticancer agents and their interaction studies with bovine serum albumin” (Eur J Med Chem, 2016).

Assays:
Assay type in all cases: functional
[1] = Growth inhibition of human UO31 cells assessed as cell growth at 10^-4 M incubated for 48 hrs by sulforhodamine B assay; conditions: UO-31, 48 h, read-out: Activity
[2] = Growth inhibition of human SW620 cells incubated for 48 hrs by sulforhodamine B assay; conditions: SW-620, 48 h
How it was run: (§1)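 Cells were plated at 5,000–40,000 per well according to doubling time and preincubated 24 h at 37 °C in 5% CO2; time-zero plates were then TCA-fixed. Five concentrations (10-fold or ½-log dilutions, DMSO stock) were incubated 48 h. Cells were TCA-fixed, stained with 0.4% SRB and read at 515 nm. GI50 was taken where [(Ti−Tz)/(C−Tz)]×100 = 50.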

[3] = Growth inhibition of human UACC62 cells incubated for 48 hrs by sulforhodamine B assay; conditions: UACC-62, 48 h; how it was run: as §1
[4] = Growth inhibition of human Hs 578T cells incubated for 48 hrs by sulforhodamine B assay; how it was run: as §1
SK-MEL-5 [5] = assay: Growth inhibition of human SK-MEL-5 cells assessed as cell growth at 10^-8 M incubated for 48 hrs by sulforhodamine B assay; conditions: SK-MEL-5, 48 h, read-out: Activity
[6] = Growth inhibition of human OVCAR4 cells assessed as cell growth at 10^-8 M incubated for 48 hrs by sulforhodamine B assay; conditions: OVCAR-4, 48 h, read-out: Activity
[7] = Growth inhibition of human DU145 cells assessed as cell growth at 10^-8 M incubated for 48 hrs by sulforhodamine B assay; conditions: DU-145, 48 h, read-out: Activity
How it was run: (§2)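 Cells seeded at 5,000–40,000/well according to doubling time and preincubated 24 h at 37 °C, 5% CO2. Time-zero plates were TCA-fixed. DMSO concentrate was diluted in medium with 50 µg/ml gentamicin to give five concentrations (10-fold or ½ log steps), then exposed 48 h. Cells were TCA-fixed, stained with 0.4% SRB and read at 515 nm. Percent growth was taken against time-zero and control; GI50, TGI and LC50 derived.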

MDA-MB-468 = assay: Growth inhibition of human MDA-MB-468 cells assessed as cell growth at 10^-5 M incubated for 48 hrs by sulforhodamine B assay; conditions: MDA-MB-468, 48 h, read-out: Activity
SK-MEL-5 [8] = assay: Growth inhibition of human SK-MEL-5 cells assessed as cell growth at 10^-7 M incubated for 48 hrs by sulforhodamine B assay; conditions: SK-MEL-5, 48 h, read-out: Activity
[9] = Growth inhibition of human OVCAR5 cells assessed as cell growth at 10 uM incubated for 48 hrs by sulforhodamine B assay; conditions: OVCAR-5, 48 h, read-out: Activity
[10] = Growth inhibition of human OVCAR8 cells assessed as cell growth at 10 uM incubated for 48 hrs by sulforhodamine B assay; conditions: OVCAR-8, 48 h, read-out: Activity
NCI/ADR-RES = assay: Growth inhibition of human NCI/ADR-RES cells assessed as cell growth at 10 uM incubated for 48 hrs by sulforhodamine B assay; conditions: read-out: Activity
CCRF-CEM = assay: Growth inhibition of human CCRF-CEM cells assessed as cell growth at 10^-8 M incubated for 48 hrs by sulforhodamine B assay; conditions: read-out: Activity
How it was run: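 Leukemia line in the five-dose format: five concentrations from 10-fold or ½-log serial dilutions. Plated at 5,000–40,000 cells per well, preincubated 24 h, then compound added for 48 h at 37 °C, 5% CO₂. Sulforhodamine B absorbance read at 515 nm. Growth is computed against time-zero (Tz) and control (C) readings; GI₅₀ is where [(Ti−Tz)/(C−Tz)]×100 = 50.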

[11] = Growth inhibition of human HL-60(TB) cells assessed as cell growth at 10^-8 M incubated for 48 hrs by sulforhodamine B assay; conditions: HL-60, 48 h, read-out: Activity
How it was run: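 Cells plated at 5,000–40,000/well according to doubling time and preincubated 24 h at 37 °C, 5% CO₂, with time-zero plates TCA-fixed. Drugs were kept as DMSO concentrates at 400× the top concentration and diluted in medium with 50 µg/ml gentamicin. Five 10-fold or ½-log dilutions were run for 48 h, followed by SRB staining and A515. Percent growth = (Ti−Tz)/(C−Tz)×100, or (Ti−Tz)/Tz×100 when Ti<Tz.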

[12] = Growth inhibition of human RPMI8226 cells assessed as cell growth at 10^-6 M incubated for 48 hrs by sulforhodamine B assay; conditions: RPMI-8226, 48 h, read-out: Activity
SR [13] = assay: Growth inhibition of human SR cells assessed as cell growth at 10^-6 M incubated for 48 hrs by sulforhodamine B assay; conditions: read-out: Activity
[14] = Growth inhibition of human SW620 cells assessed as cell growth at 10^-8 M incubated for 48 hrs by sulforhodamine B assay; conditions: SW-620, 48 h, read-out: Activity
[15] = Growth inhibition of human OVCAR5 cells assessed as cell growth at 10^-6 M incubated for 48 hrs by sulforhodamine B assay; conditions: OVCAR-5, 48 h, read-out: Activity
K562 [16] = assay: Growth inhibition of human K562 cells assessed as cell growth at 10^-5 M incubated for 48 hrs by sulforhodamine B assay; conditions: K562, 48 h, read-out: Activity
SR [17] = assay: Growth inhibition of human SR cells assessed as cell growth at 10^-5 M incubated for 48 hrs by sulforhodamine B assay; conditions: read-out: Activity
[18] = Growth inhibition of human COLO205 cells assessed as cell growth at 10^-5 M incubated for 48 hrs by sulforhodamine B assay; conditions: COLO 205, 48 h, read-out: Activity; how it was run: as §2
[19] = Growth inhibition of human SNB75 cells assessed as cell growth at 10^-5 M incubated for 48 hrs by sulforhodamine B assay; conditions: SNB-75, 48 h, read-out: Activity
M14 = assay: Growth inhibition of human M14 cells assessed as cell growth at 10^-5 M incubated for 48 hrs by sulforhodamine B assay; conditions: M14, 48 h, read-out: Activity
K562 [20] = assay: Growth inhibition of human K562 cells assessed as cell growth at 10 uM incubated for 48 hrs by sulforhodamine B assay; conditions: K562, 48 h, read-out: Activity
[21] = Growth inhibition of human HCC2998 cells assessed as cell growth at 10 uM incubated for 48 hrs by sulforhodamine B assay; conditions: HCC 2998, 48 h, read-out: Activity
How it was run: (§3)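 Primary screen at one dose (10 µM) across 60 human cancer cell lines. Readout was growth percent relative to untreated control and time-zero.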

[22] = Growth inhibition of human HCT15 cells assessed as cell growth at 10 uM incubated for 48 hrs by sulforhodamine B assay; conditions: HCT-15, 48 h, read-out: Activity; how it was run: as §3
[23] = read-out: LC50 (the source's name)
[24] = read-out: pLC50 (the source's name) (converted)

Question: Which growth at 100 µM [1] does the source give for `Fc1ccc(-c2nc(Nc3ccc(-c4nc5ccccc5[nH]4)cc3)nc(N3CCOCC3)n2)cc1` here?
Answer: -16%

Question: And the GI50 ([2]; read-out: GI50)?
Answer: 2.19 µM

Question: What about the CC50 [2, 23] of the same molecule?
Answer: > 100 µM

Question: And the TGI ([2]; read-out: TGI)?
Answer: 4.8 µM

Question: And the GI50 ([2]; read-out: pGI50 (converted))?
Answer: 2.19 µM

Question: What about the CC50 [2, 24] of the same molecule?
Answer: > 100 µM

Question: What about the TGI ([2]; read-out: pTGI (converted)) of the same molecule?
Answer: 4.79 µM

Question: And the GI50 ([3]; read-out: GI50)?
Answer: 1.7 µM

Question: And the TGI ([3]; read-out: TGI)?
Answer: 3.56 µM

Question: What about the GI50 ([3]; read-out: pGI50 (converted)) of the same molecule?
Answer: 1.7 µM

Question: What about the TGI ([3]; read-out: pTGI (converted)) of the same molecule?
Answer: 3.55 µM

Question: And the GI50 ([4]; read-out: GI50)?
Answer: 1.76 µM

Question: What about the CC50 [4, 23] of the same molecule?
Answer: > 100 µM

Question: What about the TGI ([4]; read-out: TGI) of the same molecule?
Answer: 6.96 µM

Question: What about the GI50 ([4]; read-out: pGI50 (converted)) of the same molecule?
Answer: 1.78 µM

Question: What about the CC50 [4, 24] of the same molecule?
Answer: > 100 µM

Question: And the TGI ([4]; read-out: pTGI (converted))?
Answer: 6.92 µM

Question: And the growth at 0.01 µM (SK-MEL-5 [5])?
Answer: 98%

Question: What about the growth at 0.01 µM [6] of the same molecule?
Answer: 99%

Question: And the growth at 0.01 µM [7]?
Answer: 101%

Question: And the growth at 10 µM (MDA-MB-468)?
Answer: -14%

Question: And the growth at 0.1 µM (SK-MEL-5 [8])?
Answer: 101%

Question: And the growth at 10 µM [9]?
Answer: 66.3%

Question: And the growth at 10 µM [10]?
Answer: 39.2%

Question: What about the growth at 10 µM (NCI/ADR-RES) of the same molecule?
Answer: 34.2%

Question: And the growth at 0.01 µM (CCRF-CEM)?
Answer: 102%

Question: What about the growth at 0.01 µM [11] of the same molecule?
Answer: 92%

Question: What about the growth at 1 µM [12] of the same molecule?
Answer: 77%

Question: What about the growth at 1 µM (SR [13]) of the same molecule?
Answer: 37%

Question: What about the growth at 0.01 µM [14] of the same molecule?
Answer: 97%

Question: What about the growth at 1 µM [15] of the same molecule?
Answer: 92%

Question: And the growth at 10 µM (K562 [16])?
Answer: -31%

Question: And the growth at 10 µM (SR [17])?
Answer: -15%

Question: What about the growth at 10 µM [18] of the same molecule?
Answer: -55%

Question: And the growth at 10 µM [19]?
Answer: 1%

Question: And the growth at 10 µM (M14)?
Answer: -62%

Question: And the growth at 10 µM (K562 [20])?
Answer: -22%

Question: And the growth at 10 µM [21]?
Answer: -19.9%

Question: And the growth at 10 µM [22]?
Answer: -62.2%

Question: With `c1ccc2[nH]c(-c3ccc(Nc4nc(N5CCCCC5)nc(N5CCOCC5)n4)cc3)nc2c1` as the molecule, how does the growth at 100 µM [1] read?
Answer: -36%

Question: And the GI50 ([2]; read-out: GI50)?
Answer: 2.34 µM

Question: What about the CC50 [2, 23] of the same molecule?
Answer: 74.7 µM

Question: And the TGI ([2]; read-out: TGI)?
Answer: 5.87 µM

Question: And the GI50 ([2]; read-out: pGI50 (converted))?
Answer: 2.34 µM

Question: What about the CC50 [2, 24] of the same molecule?
Answer: 74.1 µM

Question: And the TGI ([2]; read-out: pTGI (converted))?
Answer: 5.89 µM

Question: And the GI50 ([3]; read-out: GI50)?
Answer: 1.96 µM

Question: And the TGI ([3]; read-out: TGI)?
Answer: 4.32 µM

Question: And the GI50 ([3]; read-out: pGI50 (converted))?
Answer: 1.95 µM

Question: And the TGI ([3]; read-out: pTGI (converted))?
Answer: 4.37 µM

Question: What about the GI50 ([4]; read-out: GI50) of the same molecule?
Answer: 2.56 µM

Question: And the CC50 [4, 23]?
Answer: > 100 µM

Question: And the TGI ([4]; read-out: TGI)?
Answer: 8.61 µM

Question: And the GI50 ([4]; read-out: pGI50 (converted))?
Answer: 2.57 µM

Question: And the CC50 [4, 24]?
Answer: > 100 µM

Question: And the TGI ([4]; read-out: pTGI (converted))?
Answer: 8.51 µM

Question: What about the growth at 0.01 µM (SK-MEL-5 [5]) of the same molecule?
Answer: 97%

Question: What about the growth at 0.01 µM [6] of the same molecule?
Answer: 101%

Question: What about the growth at 0.01 µM [7] of the same molecule?
Answer: 102%

Question: And the growth at 10 µM (MDA-MB-468)?
Answer: -24%

Question: What about the growth at 0.1 µM (SK-MEL-5 [8]) of the same molecule?
Answer: 93%

Question: What about the growth at 10 µM [9] of the same molecule?
Answer: 73.9%

Question: What about the growth at 10 µM [10] of the same molecule?
Answer: 45.7%

Question: What about the growth at 10 µM (NCI/ADR-RES) of the same molecule?
Answer: 45.6%

Question: And the growth at 0.01 µM (CCRF-CEM)?
Answer: 99%

Question: And the growth at 0.01 µM [11]?
Answer: 98%

Question: What about the growth at 1 µM [12] of the same molecule?
Answer: 87%

Question: And the growth at 1 µM (SR [13])?
Answer: 44%

Question: And the growth at 0.01 µM [14]?
Answer: 97%

Question: And the growth at 1 µM [15]?
Answer: 103%

Question: What about the growth at 10 µM (K562 [16]) of the same molecule?
Answer: -21%

Question: What about the growth at 10 µM (SR [17]) of the same molecule?
Answer: -14%

Question: What about the growth at 10 µM [18] of the same molecule?
Answer: -63%

Question: What about the growth at 10 µM [19] of the same molecule?
Answer: 10%

Question: What about the growth at 10 µM (M14) of the same molecule?
Answer: -45%

Question: And the growth at 10 µM (K562 [20])?
Answer: -6.74%

Question: And the growth at 10 µM [21]?
Answer: -1.07%

Question: And the growth at 10 µM [22]?
Answer: -33.9%
